ATG4B inhibitor: inhibitors of human ATG4B cysteine protease; Q9Y4P1; ATG4B cleavage of LC3-PLA2, NBD-HPC fluorescence, 1 h; inhibition, % at 8.33 µM; 340,000 compounds, 0.51% hits; AID 504462; in the data active = inhibition above about 40%
TCR CD3 inh: blocks the human TCR-CD3 interaction; TAMRA-labeled TCR probe fluorescence, biochemical; inhibition, % at 9.4 µM; 360,000 compounds, 0.37% hits; in the data active = inhibition above about 19%;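 note: recombinant mutant TCR 2C K166C tagged with TAMRA read by polarization; 0% = receptor in buffer alone and 100% = receptor with positive control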
ABHD4 inh: inhibitors of mouse ABHD4; 370,000 compounds, 0.54% hits; purified mABHD4, FP-Rh probe fluorescence polarization; Q8VD66; AID 720543; inhibition, % at 8.92 µM;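 active = inhibition exceeding the mean over every tested compound plus 3 SD, cut at about 30% in these data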;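 note: 0% = plate median of compound wells and 100% = S159A mutant with DMSO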
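Test system: mABHD4 protein | Buffer or medium: HEPES pH 7.0 buffer, 150 mM NaCl, 0.01% Pluronic F-127 | Probe or stimulus: FP-Rh fluorescent activity-based probe, added after compound pre-incubation | Timing: Pre-incubation 45 min, probe exposure 60 min, at 25 °C | Technique: Fluorescence polarization, excitation 525 nm, emission 598 nm, BODIPY TMR filters | Repeats: Single well per compound (singlicate)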
HTRA1 inhibitor: inhibitors of human serine peptidase HTRA1 | 340,000 compounds, 0.5% hits | inhibition, % at 5.96 µM | AID 504803 | Q92743 | recombinant HTRA1, FP-rhodamine activity-based probe, fluorescence polarization; in the data active = inhibition above about 36%;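 note: 0% = enzyme with DMSO and 100% = wells lacking enzyme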
PRMT1 FP inh: inhibitors of human PRMT1; recombinant PRMT1, activity-based probe fluorescence polarization; inhibition, % at 2.79 µM; 370,000 compounds, 1.3% hits;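 active = inhibition above about 21% made by adding two undisclosed values, limit read from the data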
SIAE primary: inhibitors of human sialic acid acetylesterase SIAE; inhibition, % at 9.66 µM; SIAE FP-Rh probe binding, fluorescence polarization; Q9HAT2; 370,000 compounds, 0.69% hits;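 active = inhibition above a cutoff: mean of compounds within the control limits plus 3 SD of those, cut at about 17% in these data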;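 note: 0% = plate median of compound wells and 100% = probe without SIAE protein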
Target sequence (Q9HAT2 whole entry, looked up): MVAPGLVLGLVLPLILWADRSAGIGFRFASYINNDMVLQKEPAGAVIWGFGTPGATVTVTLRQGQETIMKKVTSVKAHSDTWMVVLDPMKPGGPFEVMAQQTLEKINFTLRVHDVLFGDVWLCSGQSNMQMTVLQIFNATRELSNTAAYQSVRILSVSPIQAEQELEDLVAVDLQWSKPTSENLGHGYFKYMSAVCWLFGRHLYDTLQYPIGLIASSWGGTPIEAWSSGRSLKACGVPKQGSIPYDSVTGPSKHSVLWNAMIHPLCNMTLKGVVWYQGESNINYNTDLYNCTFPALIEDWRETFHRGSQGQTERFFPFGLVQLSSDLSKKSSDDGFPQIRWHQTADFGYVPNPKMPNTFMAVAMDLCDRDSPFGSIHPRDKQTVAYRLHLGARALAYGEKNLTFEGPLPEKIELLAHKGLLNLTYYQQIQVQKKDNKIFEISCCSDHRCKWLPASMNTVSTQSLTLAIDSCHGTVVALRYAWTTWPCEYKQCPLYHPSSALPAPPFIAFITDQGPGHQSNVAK
SIAE confirm: confirmation of human SIAE inhibitors; shares compounds with SIAE primary; SIAE FP-Rh activity-based probe, fluorescence polarization; inhibition, % at 9.66 µM; 2,300 compounds, 13% hits; AID 1117263;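 active = mean inhibition of the replicates above the hit cutoff set in the primary screen, cut at about 17% in these data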;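 note: 0% = SIAE with DMSO and probe and 100% = probe without SIAE; inhibitors lower polarization as more probe stays unbound to SIAE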
An asterisk follows results filed as active. Sampled rows, rich in hits. Any-hit rate of the full collection: about 2.9%.

For COc1cc(NC(=O)c2cnn3c(C)cc(C)nc23)cc(OC)c1OC the results were ABHD4 inh 5, PRMT1 FP inh 4 and SIAE primary -1.
For Nc1cccc([N+](=O)[O-])c1 the results were ATG4B inhibitor -2, TCR CD3 inh 1, ABHD4 inh 7, HTRA1 inhibitor 8, PRMT1 FP inh 2 and SIAE primary 4.
For CCCn1cnnc1CNC(=O)[C@@H](Cc1ccccc1)NC(=O)[C@H]1O[C@@H](n2ccc(=O)[nH]c2=O)[C@H](O)[C@@H]1O the results were TCR CD3 inh 5, ABHD4 inh 6, PRMT1 FP inh -2, SIAE primary 30* and SIAE confirm 35*.
For COc1ccc(OC(=O)Nc2ccccc2)cc1 the results were ATG4B inhibitor -3, TCR CD3 inh 2, ABHD4 inh 5, HTRA1 inhibitor -3, PRMT1 FP inh -2, SIAE primary 19* and SIAE confirm 2.
O=C(CNc1ccc2ccccc2c1)N/N=C/c1cc2ccccc2nc1Cl was read as ATG4B inhibitor 1, TCR CD3 inh 0, ABHD4 inh 23, HTRA1 inhibitor 7, PRMT1 FP inh 5, SIAE primary 18* and SIAE confirm -10.
CC(OC(=O)/C=C/c1cccc(Cl)c1)C(=O)NC1CCCCC1C (configuration not stated) was read as ATG4B inhibitor 3, TCR CD3 inh 6, ABHD4 inh 3, HTRA1 inhibitor 4, PRMT1 FP inh -2, SIAE primary 17* and SIAE confirm -1.
Screening CC(=O)c1cccc(N(C(=O)CNC(=O)c2ccco2)C(C(=O)NC2CCCC2)c2ccc(C)o2)c1 (configuration not stated) returned ATG4B inhibitor -5, TCR CD3 inh 3, ABHD4 inh -1, HTRA1 inhibitor 1, PRMT1 FP inh 0 and SIAE primary 0.
For CCOC(=O)CCCNC(=O)O[C@@H]1CC[C@@]23CCCN2C(=O)CCC[C@H]3C1 the results were ABHD4 inh 1, PRMT1 FP inh -4 and SIAE primary -5.
COc1ccccc1CCC(=O)OCC(=O)N1c2ccccc2NC(=O)C1(C)C was read as ATG4B inhibitor -8, TCR CD3 inh -4, ABHD4 inh 0, HTRA1 inhibitor -4, PRMT1 FP inh 1, SIAE primary 21* and SIAE confirm 0.
`NC(=O)c1ncn([C@@H]2O[C@H](C(=O)Nc3ccc(C(=O)N4CCCCC4)cc3)[C@@H](O)[C@H]2O)n1` gave TCR CD3 inh -6, ABHD4 inh -2, PRMT1 FP inh -3, SIAE primary 18* and SIAE confirm 18*.
For CC(Sc1ccc(Cl)cc1)C(=O)NCC(c1ccco1)N1CCCCC1 (configuration not stated) the results were ATG4B inhibitor 2, TCR CD3 inh -2, ABHD4 inh -4, HTRA1 inhibitor -11, PRMT1 FP inh -4, SIAE primary 63* and SIAE confirm -2.
For O=C(NC1CC1)c1cccc(S(=O)(=O)Nc2ccccc2F)c1 the results were ATG4B inhibitor 1, TCR CD3 inh 9, ABHD4 inh -2, HTRA1 inhibitor 1, PRMT1 FP inh -1, SIAE primary 17* and SIAE confirm -3.
For COc1ccccc1OCCNC(=O)Nc1ccc(Br)cc1 the results were ATG4B inhibitor -6, TCR CD3 inh -3, ABHD4 inh 0, HTRA1 inhibitor -11, PRMT1 FP inh 2, SIAE primary 18* and SIAE confirm 1.
For COC(=O)C1CN(CC(C)C)CCS(=O)(=O)N1Cc1ccc(OC)cc1 (configuration not stated) the results were ABHD4 inh -4, PRMT1 FP inh -6 and SIAE primary 5.
Screening Cc1cccc2sc(NC(=O)CCn3cccc3)nc12 returned ATG4B inhibitor -2, TCR CD3 inh -7, ABHD4 inh -5, HTRA1 inhibitor -18, PRMT1 FP inh 5 and SIAE primary -6.
`CCN=C1S/C(=C\c2cn(C(C)=O)nc2-c2ccccc2)C(=O)N1CC` gave ATG4B inhibitor -2, TCR CD3 inh 5, ABHD4 inh -4, HTRA1 inhibitor -33, PRMT1 FP inh -3 and SIAE primary -8.
For COc1ccc(Cn2ccc3ccc(-c4ccc5ccn(Cc6ccc(F)cc6)c5c4)cc32)cc1 the results were ABHD4 inh 3, PRMT1 FP inh 3 and SIAE primary -1.
CS(=O)(=O)N(CC(=O)NCCSC1CCCCC1)c1cccc(F)c1 was read as ATG4B inhibitor -8, TCR CD3 inh -2, ABHD4 inh 8, HTRA1 inhibitor 0, PRMT1 FP inh -1, SIAE primary 18* and SIAE confirm 1.
CC1(C)C/C(=N\NC(=S)Nc2ccccc2F)c2cc(O)ccc2O1 was read as ATG4B inhibitor -13, TCR CD3 inh 1, ABHD4 inh 21, HTRA1 inhibitor 16, PRMT1 FP inh -2, SIAE primary 37* and SIAE confirm 38*.
Screening CC(=O)c1sc(NC(=O)c2ccccc2F)nc1-c1ccccc1 returned ATG4B inhibitor 29, TCR CD3 inh 0, ABHD4 inh -6, HTRA1 inhibitor -8, PRMT1 FP inh 3 and SIAE primary -7.
`Cc1cccn2c(=O)c(/C=C(\C#N)C(=O)NCc3ccco3)c(N3CCCCCC3)nc12` gave ATG4B inhibitor 24, TCR CD3 inh -12, ABHD4 inh -1, PRMT1 FP inh 8 and SIAE primary -7.
O=C(NC1CCCCCC1)C1CCN(S(=O)(=O)c2c(Cl)cccc2Cl)CC1 was read as ATG4B inhibitor -3, TCR CD3 inh 1, ABHD4 inh 2, HTRA1 inhibitor 0, PRMT1 FP inh 1 and SIAE primary 13.
Screening O=C(COC(=O)c1ccccc1SCC(=O)N1CCCC1)Nc1ccc(OC(F)F)cc1 returned ATG4B inhibitor -3, TCR CD3 inh 3, ABHD4 inh -7, HTRA1 inhibitor 2, PRMT1 FP inh 19, SIAE primary 20* and SIAE confirm 1.
For Cn1cc(/C=N\NC(=O)C2COc3ccccc3O2)c2ccccc21 (configuration not stated) the results were TCR CD3 inh 1, ABHD4 inh -9, PRMT1 FP inh 1, SIAE primary 20* and SIAE confirm 1.
For CC(=O)Nc1ccc(N(C)C)cc1[N+](=O)[O-] the results were ATG4B inhibitor -3, TCR CD3 inh 0, ABHD4 inh 4, HTRA1 inhibitor 10, PRMT1 FP inh 1 and SIAE primary 7.
COc1ccc2c(c1)-c1nc(NC(=O)c3ccco3)sc1CC2 was read as ATG4B inhibitor 17, TCR CD3 inh 2, ABHD4 inh -9, HTRA1 inhibitor -23, PRMT1 FP inh 0, SIAE primary 19* and SIAE confirm -10.
